Source: ChEMBL document CHEMBL1127327, “Novel series of TSAO-T derivatives. Synthesis and anti-HIV-1 activity of 4-, 5-, and 6-substituted pyrimidine analogues” (J Med Chem, 1994)
Several values for one entry are separate records, joined by “and”; a condition that tells them apart may be missing. Equal entries are not always repeated.

How the values were obtained:
MT4 [1] = test: Effective concentration against HIV-2 induced cytopathicity in MT-4 cells; format: functional, cell-based; details: Homo sapiens
How it was run: (§1)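 MT-4 cells at 5 × 10^5 cells/mL, infected with HIV-1 or HIV-2 at 100 CCID50 per mL, then mixed 1:1 with serial compound dilutions. After 5 days, viable cells in infected and mock-infected cultures were counted by trypan blue exclusion. EC50 is the concentration giving a 50% reduction in virus-induced loss of viable cells.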

MT4 [2] = test: Selectivity index (ratio CC50/EC50) in MT-4 cells is measured; format: functional
How it was run: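 Ratio of CC50 to EC50, both from MT-4 cultures read after 5 days by trypan blue viable-cell counts. CC50 is the concentration reducing mock-infected MT-4 cell number by 50%. EC50 comes from HIV-infected MT-4 cells (100 CCID50 per mL, 5 × 10^5 cells/mL).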

[3] = tested on: Human immunodeficiency virus; test: Effective concentration against HIV-1 induced cytopathicity in MT-4 cells; format: functional, organism-based, MT4; how it was run: as §1
MT4 [4] = test: Concentration required for 50% of cell death on MT-4 cell lines; format: functional, Homo sapiens
How it was run: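 Mock-infected MT-4 cells (5 × 10^5 cells/mL) in fresh culture medium, mixed in microtiter wells with dilutions of test compound. After 5 days, viable cells counted by trypan blue staining. CC50 taken as the compound concentration that reduces the number of mock-infected MT-4 cells by 50%.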

CCRF-CEM [5] = test: Effective concentration against HIV-2 induced cytopathicity in CEM cells; format: functional, cell-based; details: Homo sapiens
How it was run: (§2)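 CEM cells at 5 × 10^5 cells/mL in fresh medium, infected with HIV-1 or HIV-2 at 100 CCID50 per mL of suspension, then mixed 1:1 with serial compound dilutions. Virus-induced syncytia were counted microscopically after 4 days. EC50 is the concentration reducing syncytium number by 50%.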

CCRF-CEM [6] = test: Effective concentration against HIV-1 induced cytopathicity in CEM cells; format: functional, cell-based; details: Homo sapiens; how it was run: as §2
[7] = Human immunodeficiency virus 1, MT4

Row | Structure (SMILES) | EC50 (MT4 [1]) [µM] | Selectivity index (MT4 [2]) | EC50 [3, 7] [µM] | CC50 (MT4 [4]) [µM] | EC50 (CCRF-CEM [5]) [µM] | EC50 (CCRF-CEM [6]) [µM] | EC50 ([3]; mt4)
1 | Cc1cn([C@@H]2O[C@H](CO[Si](C)(C)C(C)(C)C)[C@@]3(OS(=O)(=O)C=C3N)[C@H]2O[Si](C)(C)C(C)(C)C)c(=O)nc1N(C)C | > 32 | 388 | 0.16 | 62 | – | – | –
2 | Cc1cn([C@@H]2O[C@H](CO[Si](C)(C)C(C)(C)C)C3(OS(=O)(=O)C=C3N)[C@H]2O[Si](C)(C)C(C)(C)C)c(=O)[nH]c1=O (some centres undefined) | – | 217 | – | 13 | > 7 | 0.044 | –
3 | COC(=N)c1cc(=O)[nH]c(=O)n1[C@@H]1O[C@H](CO[Si](C)(C)C(C)(C)C)[C@@]2(OS(=O)(=O)C=C2N)[C@H]1O[Si](C)(C)C(C)(C)C | – | 4.1 | – | 11 | > 6.3 | 1.1 | 2.7 µM and > 6.3 µM
4 | CC(C)(C)[Si](C)(C)OC[C@H]1O[C@@H](n2cc(F)c(=O)[nH]c2=O)[C@H](O[Si](C)(C)C(C)(C)C)[C@]12OS(=O)(=O)C=C2N | – | 10 | – | 5 | > 6.7 | 0.34 | 0.5 µM and > 1.3 µM
5 | CC(C)(C)[Si](C)(C)OC[C@H]1O[C@@H](n2cc(Br)c(=O)[nH]c2=O)[C@H](O[Si](C)(C)C(C)(C)C)[C@]12OS(=O)(=O)C=C2N | – | 11 | – | 3.6 | – | – | 0.32 µM and > 2.4 µM
6 | CC(C)(C)[Si](C)(C)OC[C@H]1O[C@@H]2[C@H](O[Si](C)(C)C(C)(C)C)[C@]13OS(=O)(=O)C=C3Nc1cc(=O)[nH]c(=O)n12 | – | 2.7 | – | 16 | – | – | 5.9 µM and > 12 µM
7 | CC(C)(C)[Si](C)(C)OC[C@H]1O[C@@H](n2cc(I)c(=O)[nH]c2=O)[C@H](O[Si](C)(C)C(C)(C)C)[C@]12OS(=O)(=O)C=C2N | – | 133 | – | 12 | > 5.7 | 0.03 | –
8 | CNc1nc(=O)n([C@@H]2O[C@H](CO[Si](C)(C)C(C)(C)C)[C@@]3(OS(=O)(=O)C=C3N)[C@H]2O[Si](C)(C)C(C)(C)C)cc1C | – | 217 | – | 26 | > 33 | 0.11 | –
9 | CN(C)c1ccn([C@@H]2O[C@H](CO[Si](C)(C)C(C)(C)C)[C@@]3(OS(=O)(=O)C=C3N)[C@H]2O[Si](C)(C)C(C)(C)C)c(=O)n1 | – | 252 | – | > 166 | > 166 | 0.75 | –
10 | CC(C)(C)[Si](C)(C)OC[C@H]1O[C@@H](n2cc(C(F)(F)F)c(=O)[nH]c2=O)[C@H](O[Si](C)(C)C(C)(C)C)[C@]12OS(=O)(=O)C=C2N | – | 17 | – | 14 | > 6.2 | 0.77 | 0.82 µM and > 6.2 µM
11 | CC(C)(C)[Si](C)(C)OC[C@H]1O[C@@H](n2c(C#N)cc(=O)[nH]c2=O)[C@H](O[Si](C)(C)C(C)(C)C)[C@]12OS(=O)(=O)C=C2N | – | 3 | 3.6 | 11 | > 6.6 | 2.1 | 3.6 µM
12 | CCc1cn([C@@H]2O[C@H](CO[Si](C)(C)C(C)(C)C)[C@@]3(OS(=O)(=O)C=C3N)[C@H]2O[Si](C)(C)C(C)(C)C)c(=O)[nH]c1=O | – | 88 | – | 5.3 | – | – | –
13 | CC(C)(C)[Si](C)(C)OC[C@H]1O[C@@H](n2ccc(=O)[nH]c2=O)[C@H](O[Si](C)(C)C(C)(C)C)C12OS(=O)(=O)C=C2N (some centres undefined) | – | 74 | – | 14 | – | – | –
14 | CC(C)(C)[Si](C)(C)OC[C@H]1O[C@@H](n2ccc(N)nc2=O)[C@H](O[Si](C)(C)C(C)(C)C)[C@]12OS(=O)(=O)C=C2N | – | 460 | – | > 350 | > 350 | 1.39 | –
15 | CNc1ccn([C@@H]2O[C@H](CO[Si](C)(C)C(C)(C)C)[C@@]3(OS(=O)(=O)C=C3N)[C@H]2O[Si](C)(C)C(C)(C)C)c(=O)n1 | – | 18 | – | 12 | > 6.8 | 3.38 | 0.68 µM and > 6.8 µM
16 | Cc1cn([C@@H]2O[C@H](CO[Si](C)(C)C(C)(C)C)[C@@]3(OS(=O)(=O)C=C3N)[C@H]2O[Si](C)(C)C(C)(C)C)c(=O)nc1N | – | 250 | – | 30 | > 13.5 | 0.05 | –
